The values that follow come from ChEMBL document CHEMBL1130425, “An orally bioavailable pyrrolinone inhibitor of HIV-1 protease: computational analysis and X-ray crystal structure of the enzyme complex” (J Med Chem, 1997).

Assay [1] concerns the target Human immunodeficiency virus type 1 protease (Human immunodeficiency virus 1) (UniProt Q72874). In words: Cellular antiviral activity against HIV-1 Protease.
The target in assay [2] is Human immunodeficiency virus type 1 protease (Human immunodeficiency virus 1, UniProt Q72874). As to the kind of experiment: Inhibition of HIV-1 protease.
The nature of assay [3]: Ratio of CIC95 to IC50 values. In short, it runs like this:
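Ratio computed by dividing the cellular antiviral CIC95 by the IC50 from the purified HIV-1 protease inhibition assay, both in nM.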

In assay [1], `CC(C)(C)OC(=O)N[C@@H](Cc1ccccc1)[C@@H](O)C[C@]1(Cc2ccccc2)N=CC(C2c3ccccc3C[C@H]2O)=C1O` (some centres undefined) gave an IC95 of 800 nM. In addition, in assay [2], inhibition was half-maximal at 11.9 nM (IC50).
The compound `O=C(N[C@@H](Cc1ccccc1)[C@@H](O)C[C@]1(Cc2ccccc2)N=CC(C2c3ccccc3C[C@H]2O)=C1O)O[C@H]1CCOC1` (some centres undefined) displayed an IC95 in assay [1] of 100 nM. The compound further registered an IC50 in assay [2] of 2 nM.
In assay [2], `CC(C)(C)OC(=O)N[C@@H](Cc1ccccc1)[C@@H](O)C[C@]1(Cc2ccc(O)cc2)N=CC(C2c3ccccc3C[C@H]2O)=C1O` (some centres undefined) returned an IC50 of 6 nM.
In the case of `CC(C)C[C@H](NC(=O)[C@H](Cc1ccccc1)C[C@H](O)[C@H](Cc1ccccc1)NC(=O)OC(C)(C)C)C(=O)N[C@@H](Cc1ccccc1)C(N)=O`, the Ratio in assay [3] is 10000.
As to `CC(C)(C)OC(=O)N[C@@H](Cc1ccccc1)[C@@H](O)C[C@@](C)(Cc1ccccc1)C(=O)NC1c2ccccc2C[C@H]1O` (single isomer, unassigned), the IC50 in assay [2] was 7 nM.
Same read-out and setting: as for `CC(C)(C)OC(=O)N[C@@H](Cc1ccccc1)[C@@H](O)CC1(Cc2ccccc2)CCN(C2c3ccccc3C[C@H]2O)C1=O` (single isomer, unassigned), the figure is 86 nM.
Compound `O=C(N[C@@H](Cc1ccccc1)[C@@H](O)C[C@@H](Cc1ccccc1)C(=O)NC1c2ccccc2C[C@H]1O)OC1CCOC1` (single isomer, unassigned) displayed a concentration for an effect of 95% (IC95) in assay [1] of 3 nM. Also, in assay [2], the IC50 is 0.03 nM. The Ratio in assay [3] came out at 100.
For the compound `CN(C(=O)[C@H](Cc1ccccc1)C[C@H](O)[C@H](Cc1ccccc1)NC(=O)OC(C)(C)C)C1c2ccccc2C[C@H]1O` (single isomer, unassigned), the IC50 in assay [2] came to 186 nM.
In turn, `CC(C)(C)NC(=O)[C@@H]1CN(Cc2cccnc2)CCN1C[C@@H](O)C[C@@H](Cc1ccccc1)C(=O)NC1c2ccccc2C[C@H]1O` (single isomer, unassigned) came in with a concentration for an effect of 95% (IC95) in assay [1] of 25 nM.
Take `CC(C)(C)OC(=O)N[C@@H](Cc1ccccc1)[C@@H](O)C[C@@H](Cc1ccccc1)C(=O)NC1c2ccccc2C[C@H]1O` (single isomer, unassigned): in assay [3], the Ratio stood at 1330.
